Assay results from different studies.
pEC50, pIC50: −log10 of the molar value.
Observed: cell growth or viability

Compound	cell line	technique	concentration	time	notes	measurement	result
N[C@H]1CC[C@H](N[C@@H]2C[C@H]2c2ccccc2)CC1	HEK293	resazurin	–	–	–	pIC50	3.92
Cc1ccc2c(-c3cc4c(CN5CCN(Cc6ccccn6)CC5)cnc(C)c4o3)cc(=O)oc2c1	NCI-H1975	MTT	–	72 h	–	pIC50	4.49
CC(C)c1ccccc1[C@@H]1CCCN1C1CC2(CCN(c3ccc(C(=O)NS(=O)(=O)c4ccc(NC[C@H]5CC[C@](C)(O)CC5)c([N+](=O)[O-])c4)c(Oc4cnc5[nH]ccc5c4)c3)CC2)C1	Rec1	ATP luminescence	–	48 h	–	pIC50	6.74
Cc1ncc(CN2CCc3ccccc3C2)c2cc(C(=O)c3ccc4c(c3)OCCO4)oc12	NCI-H1975	MTT	–	72 h	–	pIC50	4.53
CC1(CN)CCN(c2cnc3c(Sc4ccncc4Cl)n[nH]c3n2)CC1	NCI-H1975	–	–	96 h	–	pIC50	5.18
C#Cc1cccc(Nc2ncnc3cc(OCCOC)c(OCCOC)cc23)c1	NCI-H1975	MTT	–	72 h	–	pIC50	4.26
CC(=O)Nc1ccc(Oc2ccc(C(=O)C(Cl)Cl)cc2[N+](=O)[O-])cc1	NCI-H1975	MTT	2.5 µM	–	–	inhibition	88.3%
C=CC(=O)NC1CCN(c2ncc3ncnc(Nc4ccc(Oc5ccc6c(c5)ncn6C)c(C)c4)c3n2)CC1	NCI-H322	–	–	–	–	pEC50	6.33
COc1cccc2c1C(=O)c1c(O)c3c(c(O)c1C2=O)C[C@@](O)(C(=O)CO)C[C@@H]3O[C@H]1C[C@H](N)[C@H](O)[C@H](C)O1	HEK293	MTT	–	72 h	–	pIC50	7.22
C=C(F)C(=O)N1CCN(c2nc(OC[C@@H]3CCCN3C)nc3c2CCN(c2cccc4cccc(Cl)c24)C3)C[C@@H]1CC#N	SW1463	ATP luminescence	–	–	3D culture	pIC50	8.37
CC(C)Oc1ccc(S(=O)(=O)c2ccc(Oc3cc(OCC(N)=O)c(C(=O)C(Cl)Cl)cc3[N+](=O)[O-])cc2)cc1	NCI-H1975	MTT	–	72 h	–	pIC50	6.52
O=C(NO)c1ccc(CNc2nc3cccc(-c4ccc5c(c4)OCO5)n3n2)cc1	SF-539	SRB	–	–	–	GI50	600 nM
O=C1c2ccccc2C(=O)c2c(Oc3ccc(C(=O)C(Cl)Cl)cc3[N+](=O)[O-])cccc21	NCI-H1975	MTT	2.5 µM	–	–	inhibition	97.1%
COc1cc2c3c(n(CCCNCCO)c(=O)c2cc1OC)-c1nc2c(cc1C3=O)OCO2	SF-539	SRB	–	48 h	–	GI50	1000 nM
O=C(c1ccccc1)c1ccc(Oc2ccc(C(=O)C(Cl)Cl)cc2[N+](=O)[O-])cc1	NCI-H1975	MTT	2.5 µM	–	–	inhibition	97.8%
Cc1sc2c(c1C)C(c1ccc(Cl)cc1)=N[C@@H](CC(=O)NCCCCCCCCNC(=O)COc1cccc3c1C(=O)N(C1CCC(=O)NC1=O)C3=O)c1nnc(C)n1-2 (stereo partly shown)	SET-2	ATP luminescence	–	–	–	pIC50	7.46
